Marks after values point to notes of the source that are not given here.
What was measured:
[1] = biological target: apo-transferrin (apoTf) (Homo sapiens, UniProt P02787); experiment: Stability assessment in apoTf solution; format: in vitro ADME; conditions: 74 kBq/100 μL added to same volume of 0.2 mM apoTf in 200 mM sodium bicarbonate buffer pH 7.4 (ApoTf 0.1 mM), 37 °C, 5% CO2, RP-TLC, mean ± SD (n = 5)
Outline: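 [67Ga]-labelled test compound was HPLC-purified and taken up in D-PBS(−). 74 kBq/100 μL was mixed with an equal volume of 0.2 mM (stock) apoTf in 200 mM sodium bicarbonate, pH 7.4. The mix was held at 37 °C under 5% CO2. At 3 and 24 h, 5 μL aliquots were analysed by RP-18 TLC in 0.1% aqueous TFA/MeCN with 0.1% TFA (2:3).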

[2] = Ga complex with N3O3 configuration, 1.5 h; cited from earlier work

apo-transferrin (apoTf), sequence (P02787 20-698): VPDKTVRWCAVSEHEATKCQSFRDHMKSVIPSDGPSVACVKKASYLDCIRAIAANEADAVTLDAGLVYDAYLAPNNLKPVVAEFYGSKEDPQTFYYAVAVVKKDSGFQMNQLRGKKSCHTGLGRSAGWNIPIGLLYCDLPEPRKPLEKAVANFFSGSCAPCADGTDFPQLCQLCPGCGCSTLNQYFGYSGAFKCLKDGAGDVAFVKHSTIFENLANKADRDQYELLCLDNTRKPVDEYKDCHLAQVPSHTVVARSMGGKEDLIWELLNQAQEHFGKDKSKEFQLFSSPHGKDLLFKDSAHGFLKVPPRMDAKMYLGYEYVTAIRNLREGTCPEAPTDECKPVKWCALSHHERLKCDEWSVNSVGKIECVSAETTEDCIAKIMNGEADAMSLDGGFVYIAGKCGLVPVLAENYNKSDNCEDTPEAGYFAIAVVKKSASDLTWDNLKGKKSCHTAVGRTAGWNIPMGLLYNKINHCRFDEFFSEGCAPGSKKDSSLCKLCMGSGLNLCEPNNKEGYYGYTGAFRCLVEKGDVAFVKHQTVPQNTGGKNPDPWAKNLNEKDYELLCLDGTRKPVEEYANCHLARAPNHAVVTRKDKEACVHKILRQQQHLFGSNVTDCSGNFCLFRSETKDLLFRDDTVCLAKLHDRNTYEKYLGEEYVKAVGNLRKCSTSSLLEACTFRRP

SMILES	Stability of 67Ga-labeled model chelators, ApoTf (0.1 mM), 3 h [1]	Stability of 67Ga-labeled model chelators, ApoTf (0.1 mM), 24 h [1]	Ga complex decomposed in human serum [2] [%]
CCCCNC(=O)CN1CCN(CC(=O)[O-])CCN(CC(=O)[O-])CCN(CC(=O)[O-])CC1.[67Ga+3] [[^67Ga]Ga-DO3AM^Bu]	87.4 ± 0.5 ^b ^c	43.1 ± 1.1 ^b ^c	–
O=C([O-])CN1CCN(CC(=O)[O-])CCN(CC(=O)[O-])CCN(CC(=O)[O-])CC1.[67Ga+3] [[^67Ga]Ga-DOTA, reference compound]	96.4 ± 0.2	89.6 ± 0.5	–
CCCCNC(=O)CCC(C(=O)[O-])N1CCN(CC(=O)[O-])CCN(CC(=O)[O-])CCN(CC(=O)[O-])CC1.[67Ga+3] (centres unmarked) [[^67Ga]Ga-DOTAGAM^Bu]	80.0 ± 1.3 ^b ^c ^d	27.5 ± 4.6 ^b ^c ^d	–
O=C([O-])CN1CCN(CC(=O)[O-])CCN(Cc2ccc([N+](=O)[O-])cc2)CCN(CC(=O)[O-])CC1.[67Ga+3] [[^67Ga]Ga-p-NO2-Bn-DO3A]	93.8 ± 0.6 ^b	67.5 ± 0.6 ^b	–
O=C([O-])CN1CCN(CC(=O)[O-])CCN(CC(=O)[O-])C(Cc2ccc([N+](=O)[O-])cc2)CN(CC(=O)[O-])CC1.[67Ga+3] (centres unmarked) [[^67Ga]Ga-p-NO2-Bn-DOTA (A)]	95.1 ± 1.2 ^d ^e ^f	90.3 ± 0.7 ^c ^d ^e ^f	–
O=C(O)CN1CCOCCN(CC(=O)O)CCN(CC(=O)O)CC1 [oxo-DO3A]	–	–	> 80

Source: paper PMC9713862 (ACS Omega, 2022)
